# Columns and labels:
# Cannabinoid receptor 2 [1] = target: T1, Cannabinoid receptor 2 (Homo sapiens, UniProt P34972); experiment: Displacement of [3H]CP-55,940 from human CB2 receptor expressed in CHO cell membranes
# How it was run: (§1)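 Membranes from CHO cells expressing human or murine CB2 were incubated with [3H]CP-55,940 in 50 mM Tris, 5 mM MgCl2, 2.5 mM EGTA, 0.1% fatty-acid-free BSA, pH 7.4, 1 h at 30 °C with shaking. Reaction stopped by filtration through PEI-coated GF/B. Ki from nonlinear regression using saturation-derived Kd. Ten concentrations in triplicate.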
# Cannabinoid receptor 2 [2] = target: Cannabinoid receptor 2 (Mus musculus, UniProt P47936); experiment: Displacement of [3H]CP-55,940 from mouse CB2 receptor expressed in CHO cell membranes; how it was run: as §1
# [3] = Lipophilicity, log D of the compound in n-octanol/phosphate buffer pH 7.4 by shake flask method; assay type: physicochemical
# Cannabinoid receptor 1 = Cannabinoid receptor 1 (Homo sapiens, UniProt P21554); experiment: Activity at human CB1 receptor expressed in CHO cells assessed as cAMP accumulation incubated for 30 mins by time-resolved FRET assay; assay type: functional, cell-based
# How it was run: (§2)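 CHO cells expressing human CB1 or CB2 were seeded 1 day before in DMEM/HT supplement/10% FCS. Medium was replaced with Krebs Ringer bicarbonate buffer containing 1 mM IBMX, 30 min at 30 °C, then compound added for 30 min at 30 °C. cAMP was read by time-resolved FRET (cAMP-Nano-TRF kit) against a standard curve from 10 μM to 0.13 nM. Ten concentrations in triplicate, single experiment.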
# Cannabinoid receptor 2 [4] = target: T1, Cannabinoid receptor 2; experiment: Activity at human CB2 receptor expressed in CHO cells assessed as cAMP accumulation incubated for 30 mins by time-resolved FRET assay; assay type: functional, cell-based; how it was run: as §2
# [5] = Substrate activity at P-gp (unknown origin); assay type: ADME; details: human
# CHO = experiment: Selectivity index, ratio of EC50 for human CB1 receptor expressed in CHO cells to EC50 for human CB2 receptor expressed in CHO cells; assay type: cell-based
# [6] = Drug level in brain of ip dosed rat after 1 hr; assay type: ADME, organism-based; details: read-out: Drug uptake
# [7] = Ratio of drug level in brain to plasma in ip dosed rat; assay type: ADME, organism-based; details: read-out: BPR
# Cannabinoid receptor 2 [8] = target: T1, Cannabinoid receptor 2; experiment: Binding affinity to human CB2 receptor
# How it was run: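 Competition binding with [³H]CP-55,940 on membranes from CHO cells expressing human CB2. Buffer: 50 mM Tris, 5 mM MgCl₂, 2.5 mM EGTA, 0.1% fatty-acid-free BSA, pH 7.4. Incubated 1 h at 30 °C with shaking, then rapid filtration through 0.5% polyethylenimine-coated filters. Ki from nonlinear regression, using Kd from saturation experiments. Single experiment, triplicates, 10 concentrations.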
# Cannabinoid receptor 1, sequence (P21554 whole entry, looked up): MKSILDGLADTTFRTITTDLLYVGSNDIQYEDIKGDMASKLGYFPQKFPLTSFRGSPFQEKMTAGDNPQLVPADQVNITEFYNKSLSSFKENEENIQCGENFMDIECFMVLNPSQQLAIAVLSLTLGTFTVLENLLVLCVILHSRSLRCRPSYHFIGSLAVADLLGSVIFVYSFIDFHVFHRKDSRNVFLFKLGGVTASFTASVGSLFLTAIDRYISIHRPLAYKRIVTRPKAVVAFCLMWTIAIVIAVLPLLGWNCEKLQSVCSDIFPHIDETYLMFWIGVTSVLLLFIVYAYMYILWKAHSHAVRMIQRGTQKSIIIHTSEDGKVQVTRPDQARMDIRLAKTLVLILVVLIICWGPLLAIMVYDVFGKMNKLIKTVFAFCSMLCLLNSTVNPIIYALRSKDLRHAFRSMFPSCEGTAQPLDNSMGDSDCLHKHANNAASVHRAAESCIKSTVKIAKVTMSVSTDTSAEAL
# T1 sequence (P34972 whole entry): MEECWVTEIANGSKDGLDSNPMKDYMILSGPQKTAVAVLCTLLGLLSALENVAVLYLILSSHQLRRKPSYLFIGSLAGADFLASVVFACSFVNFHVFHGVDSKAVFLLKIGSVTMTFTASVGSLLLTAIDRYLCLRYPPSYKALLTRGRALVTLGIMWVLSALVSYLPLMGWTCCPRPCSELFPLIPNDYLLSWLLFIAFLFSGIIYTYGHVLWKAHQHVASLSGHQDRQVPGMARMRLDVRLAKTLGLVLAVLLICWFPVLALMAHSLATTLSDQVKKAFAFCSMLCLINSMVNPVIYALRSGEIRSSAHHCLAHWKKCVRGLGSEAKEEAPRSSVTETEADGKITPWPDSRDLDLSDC
# Cannabinoid receptor 2 (Mus musculus, UniProt P47936), sequence (P47936 whole entry): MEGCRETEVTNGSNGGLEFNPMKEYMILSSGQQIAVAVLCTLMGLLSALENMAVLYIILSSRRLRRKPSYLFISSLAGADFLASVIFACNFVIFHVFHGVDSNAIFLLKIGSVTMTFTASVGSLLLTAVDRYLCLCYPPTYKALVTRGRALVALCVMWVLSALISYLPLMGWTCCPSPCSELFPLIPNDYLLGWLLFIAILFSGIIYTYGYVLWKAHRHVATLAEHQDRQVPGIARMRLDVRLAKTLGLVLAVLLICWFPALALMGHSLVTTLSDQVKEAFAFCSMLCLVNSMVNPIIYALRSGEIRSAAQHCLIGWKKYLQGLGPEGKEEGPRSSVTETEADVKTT
Compound,Ki (Cannabinoid receptor 2 [1]),Ki (Cannabinoid receptor 2 [2]),logD [3],EC50 (Cannabinoid receptor 1),EC50 (Cannabinoid receptor 2 [4]),Activity [5],Ratio EC50 (CHO),concentration at 1 h [6],Kp [7],Ki (Cannabinoid receptor 2 [8])
COC1CN(c2ccc(C(=O)NC3(CC(N)=O)COC3)nc2OCC2CC2)C1,1020 nM,3110 nM,1.7,> 10 µM,,,,,,
CC(C)(NC(=O)c1ccc(N2CC(F)(F)C2)c(OCC2CC2)n1)c1nnc(C2CC2)o1,> 10000 nM,> 10000 nM,,> 10 µM,> 10000 nM,,,,,
CCC(CC)(NC(=O)c1ccc(N2CC(OC)C2)c(OCC2CC2)n1)C(=O)N1CC(F)C1,18.3 nM,6.9 nM,3.25,> 10 µM,4.4 nM,Active,> 1000,,,
COCCOCC(C)(C)c1cc(NC(=O)c2ccc(C3CCCC3)c(OCC3CC3)n2)on1,294 nM,12.7 nM,,> 10 µM,,,,,,
COC1CN(c2ccc(C(=O)NC(C)(C)Cc3nnc(-c4ccc(F)cc4)o3)nc2OCC2CC2)C1,466 nM,504 nM,,> 10 µM,1810 nM,,,,,
CCC(CC)(NC(=O)c1ccc(N2CC(OC)C2)c(OCC2CC2)n1)C(=O)NC,170 nM,60.4 nM,3.18,> 10 µM,,,,,,
COc1ccc2c(c1)c(CCN1CCOCC1)c(C)n2C(=O)c1cccc(Cl)c1Cl,,,,,,,,> 100 nM,5,3.9 nM
CC(C)(Cc1nnc(-c2ccc(F)cc2)o1)NC(=O)c1ccc(C2CCCC2)c(OCC2CC2)n1,416 nM,403 nM,,> 10 µM,,,,,,
CCC(CC)(NC(=O)c1ccc(N2CC(OC)C2)c(OCC2CC2)n1)C(=O)NCCCF,2060 nM,5260 nM,3.67,> 10 µM,,,,,,
CC(C)(NC(=O)c1ccc(N2CC(F)(F)C2)c(OCC2CC2)n1)c1nnc(-c2ccccc2)o1,3960 nM,> 10000 nM,,> 10 µM,> 10000 nM,,,,,

# Reference: ChEMBL document CHEMBL3580634, “Discovery of a high affinity and selective pyridine analog as a potential positron emission tomography imaging agent for cannabinoid type 2 receptor” (J Med Chem, 2015)
